Test results as given in ChEMBL document CHEMBL3124890, “SAR studies on trisubstituted benzimidazoles as inhibitors of Mtb FtsZ for the development of novel antitubercular agents” (J Med Chem, 2013).
In brackets after ≈: the same amount, converted by molar mass.

Columns and labels:
[1] = test system: Mycobacterium tuberculosis; test: […]; assay type: functional, TN587
In short: (§1)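 Strains were grown at 37 °C in 7H9 Middlebrook broth with 10% OADC, 0.05% Tween and 0.2% glycerol. Compounds were dissolved in DMSO and serially diluted 2-fold, then bacteria were added. Plates were incubated 6 days at 37 °C, then 24 h more with Alamar Blue. MIC was the lowest concentration (μg/mL) that prevented the colour change. Run in triplicate.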

[2] = test system: Mycobacterium tuberculosis; test: […]; assay type: functional, NHN382; in short: as §1

SMILES	MIC [1] [µg/mL]	MIC [2] [µg/mL]
CCCCOC(=O)Nc1cc2nc(C3CCCCC3)[nH]c2cc1N(CC)CC	1.25 (≈ 3.23 µM)	1.25 (≈ 3.23 µM)
CCc1ccc(C(=O)Nc2cc3nc(C4CCCCC4)[nH]c3cc2N(C)C)cc1	0.16 (≈ 0.41 µM)	0.16 (≈ 0.41 µM)
CCCCOC(=O)Nc1cc2nc(C3CCCCC3)[nH]c2cc1N(C)C	0.13 (≈ 0.363 µM)	0.06 (≈ 0.167 µM)
NNC(=O)c1ccncc1 [ISONIAZID]	0.25 (≈ 1.82 µM)	0.25 (≈ 1.82 µM)
